HMGR II inh: inhibitors of class II HMG-CoA reductase from Enterococcus faecalis. purified E. faecalis HMGR, NADPH absorbance 340 nm kinetic. inhibition, % at 10 µM. hit rate 0.41% among 190,000;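 active = inhibition above a set limit, the median over all tested compounds plus 3 SD, cut at about 9.5% in these data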;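 note: enzyme runs in reverse so mevalonate oxidation gives rising NADPH absorbance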
Arbovirus anti: antivirals against arbovirus infection. arbovirus infection cell-based antiviral screen. inhibition, % at 10 µM. hit rate 0.37% among 200,000; in the data active = inhibition above about 30%
Measles CPE: protection of cells from measles virus; Measles virus-infected cells, CPE protection, absorbance; protection (pct of control), % at 4 µM; hit rate 1.5% among 140,000; AID 841; in the data active = protection mostly above about 24%, no sharp cut-off; inactive = mostly below about 26%
Rad51 HR inh: blocks human Rad51 in homologous recombination; hRad51 DNA strand exchange, fluorescence dequenching; inhibition, % at 10 µM; hit rate 0.085% among 200,000; AID 1385;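 active = inhibition above 40% at the single screening dose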
Target sequence (Q06609 whole entry, looked up): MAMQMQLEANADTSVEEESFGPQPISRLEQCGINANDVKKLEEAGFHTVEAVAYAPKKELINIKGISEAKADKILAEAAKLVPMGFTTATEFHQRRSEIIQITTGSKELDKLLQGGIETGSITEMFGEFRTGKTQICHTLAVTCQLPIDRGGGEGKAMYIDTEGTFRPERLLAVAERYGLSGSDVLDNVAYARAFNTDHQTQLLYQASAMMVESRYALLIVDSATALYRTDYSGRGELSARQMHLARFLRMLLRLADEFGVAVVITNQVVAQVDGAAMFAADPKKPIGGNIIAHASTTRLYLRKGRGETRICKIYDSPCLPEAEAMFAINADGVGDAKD
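System: hRad51 filaments on single-stranded DNA; reagent: Fluorescein- and BHQ1-tagged 47-mer duplex; compound dosing: one concentration, 10 µM final; timing: filaments 15 min 37 °C, then compound 30 min; measured by: fluorescein emission 520 nm, excitation 485 nm; benchmarks: per-plate controls and blanks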
Yeast lifespan up: yeast lifespan extension; hit rate 0.68% among 130,000; inhibition of the nicotinamide effect, % at 10 µM; S. cerevisiae growth with nicotinamide, OD615; deaD strain in restrictive glucose medium;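 active = inhibition above a set limit, placed 3 SD over the median of all compounds, cut at about 26% in these data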
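System: Modified budding yeast, DeaD strain | Buffer or medium: Restrictive glucose medium | Also added: 1.5 mM nicotinamide | Doses: 10 µM single point, 0.25% DMSO | Schedule: 48 h compound exposure at 30 °C, humidified | Detection: Absorbance at 615 nm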
Yeast growth inh: reduces growth of yeast BB579 in restrictive medium. S. cerevisiae BB579 growth, OD615, 48 h. inhibition, % at 10 µM. hit rate 0.51% among 140,000. AID 804;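 active = inhibition above a set limit, 3 SD over the mean compound inhibition, cut at about 44% in these data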
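test system = yeast BB579 (DeaD) | buffer or medium = restrictive CSMM-D medium | doses = single compound dose of 10 µM, 0.25% DMSO final | times = 4 h preincubation and 48 h exposure at 30 °C | technique = culture absorbance at 615 nm | benchmarks = amphotericin B 10 µg/mL, positive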
Hits are given with their value; - = inactive; . = no result shown. Rows were chosen to be rich in hits. Some 2.4% of all compounds tested hit in one or more screens of this group.

SMILES	HMGR II inh	Arbovirus anti	Measles CPE	Rad51 HR inh	Yeast lifespan up	Yeast growth inh
COc1ccc(OCCNC2CCCC2)cc1	-	-	-	-	-	71
Nc1sc(-c2ccccc2)cc1C(=O)O	-	-	-	.	84	-
CCOc1ccc(N/N=C(/C#N)C(N)=O)cc1	-	-	-	-	-	97
COc1cc2cc(CN(Cc3cccnc3)C(=O)NCc3ccccc3)c(=O)[nH]c2cc1OC	-	-	48	-	-	-
O=c1c(-c2ccc(Cl)cc2)[n+]([O-])c2ccccc2n1OCc1ccccn1	-	-	-	-	45	-
O=C(NC1CCCCC1)c1cc([N+](=O)[O-])ccc1N1CCCCC1	-	-	-	118	-	-
CCOc1nc(NCc2ccco2)nc(Nc2ccccc2F)n1	13	-	-	-	.	-
N#Cc1c2c(c[nH]c1=O)CCN2Cc1ccccc1	-	-	44	-	.	-
Cc1ccc(NC(=O)C2CC2C)c(Cl)c1 (configuration not stated)	-	-	.	-	.	.
O=C(c1ccccc1)c1ccc(OCC(O)CN2CCOCC2)cc1 (configuration not stated)	.	.	.	-	.	.
CCOCCCNC(=S)NCCCNc1nc2ccc(C)cc2cc1C#N	-	-	.	-	.	.
N#Cc1c2c(c(-c3ccco3)[nH]c1=O)CCCC2	-	-	46	-	-	-
O=C(NC(Cc1ccccc1)C(=O)O)/C(=C/c1ccco1)NC(=O)c1cccc(Br)c1 (configuration not stated)	-	-	-	-	-	-
CCc1sc(NC(=O)c2cc3ccccc3oc2=O)nc1-c1cccs1	-	-	-	-	-	-
CCCCC(c1nnnn1CC1CCCO1)N1CCN(c2nc3ccccc3s2)CC1 (configuration not stated)	-	-	-	-	73	-
COc1ccccc1-c1c(C)oc2cc(OC(=O)c3ccco3)ccc2c1=O	-	-	-	-	32.1	-
Cc1ccc2c(c1)oc(=O)n2CC(=O)c1ccccc1	.	.	.	-	.	.
CN(C)S(=O)(=O)Nc1ccc(Br)cc1F	-	-	-	-	-	-
CCOC(=O)C1(CCOc2ccccc2)CCN(Cc2ccc(-n3cccn3)cc2)CC1	-	-	.	-	.	.
O=C(Nc1cc(C(F)(F)F)ccc1-n1cnc2ccccc21)c1ccccc1	-	-	-	-	-	-
O=C(CNC(=O)c1ccco1)N/N=C/c1cccs1	.	.	.	-	.	.
COCCn1c(SCc2cc(=O)n3cc(C)ccc3n2)nc2ccccc2c1=O	-	-	.	-	.	.
CC(C)(C)c1nnc(SCC(=O)c2ccccc2)n(N)c1=O	-	-	-	-	-	-
CCN(CC)CCCNC(=O)c1cc2c(=O)n(C)c3ccccc3c2n1C	-	-	-	-	-	-
CC(C)(C)c1ccc(NC(=O)N2CCN(c3ccc([N+](=O)[O-])cn3)CC2)cc1	.	.	.	-	.	.
SMILES	HMGR II inh	Arbovirus anti	Measles CPE	Rad51 HR inh	Yeast lifespan up	Yeast growth inh
CC1=NN(c2ccccc2)C(=O)C1N=Nc1ccc(C)cc1 (configuration not stated)	-	-	.	-	.	.
O=C(Nc1nnc(-c2ccccc2Cl)o1)c1cccnc1	-	-	-	-	34	-
O=c1c2ccccc2nc(-c2ccc(Cl)c(Cl)c2)n1O	-	-	-	-	76.2	-
Cc1ccccc1C(=O)N1CCc2cc(-c3nc(NC(=O)Cc4ccc5c(c4)OCO5)sc3C)ccc21	-	-	62	-	-	-
CSC[C@@H]1NC(=S)N(c2ccc(C)cc2)C1=O	-	-	-	.	31	-
C[C@@H]1CC[C@@]2(O[C@@H](CCO)C[C@H](O)[C@H]2O)O1	.	.	.	-	.	.
O=C1Nc2ccccc2C1(c1ccccc1)c1ccccc1	-	-	52	-	-	-
Cn1ncc(C#N)c1/N=C/N1CCCCCC1	-	-	-	-	-	-
O=C1CCc2cc(S(=O)(=O)NC(C(=O)N3CCN(c4ccccn4)CC3)c3ccccc3)ccc2N1 (configuration not stated)	-	-	.	41.4	.	.
CCC(C(=O)NC(C)(C)C)N(C(=O)Cn1nnc(-c2cccs2)n1)c1cnc2ccccc2c1 (configuration not stated)	-	-	80.2	-	-	-
Cc1cc(N2C(=O)C3CC=CCC3C2=O)cc(C)c1Br (configuration not stated)	-	-	-	-	-	-
COc1ccc(C2NC(=O)NC(c3ccccc3)=C2c2nc3ccccc3s2)cc1 (configuration not stated)	-	-	28	-	-	-
Cn1ncc(C#N)c1/N=C/N1CCOCC1	-	-	-	-	40	-
O=C(CCSc1nnc(-c2ccco2)o1)N1CCOCC1	-	-	.	-	.	.
CC(=O)Nc1ccc(Sc2ncnc3scc(-c4ccccc4)c23)cc1	-	-	-	-	-	-
O=c1c2ccccc2nc2c3ccccc3c(Cl)nn12	-	-	.	-	.	.
COc1ccc(/C=C(/C#N)S(=O)(=O)c2ccc(C)cc2)cc1	40	-	-	-	-	-
Cc1ccccc1NC(=S)c1nc2ccccc2[nH]1	-	-	-	-	-	49.7
O=C(CNCc1ccco1)Nc1ccc(N2CCCCCC2)cc1	11	-	.	.	.	.
CCNS(=O)(=O)c1ccc(NC(=O)c2cc(C(F)(F)F)nn2C)cc1	-	-	101.1	-	-	-
NC(=O)c1ccc(NC(=O)CCC(=O)N2CCN(S(=O)(=O)c3ccc(Cl)cc3)CC2)cc1	.	.	.	-	.	.
CCOC(=O)N1CCN(CC(=O)Nc2cc(OC)c(OC)cc2C#N)CC1	-	-	.	.	.	.
O=C(c1ccco1)N1CCN(C(=O)c2cc(-c3ccncc3)nc3ccc(Br)cc23)CC1	.	.	.	-	.	.
CCC1CC(C)(C(=O)Nc2ccc(S(N)(=O)=O)cc2)OC1=O (configuration not stated)	-	-	-	.	49	-
Oc1ccc(Br)cc1-c1cc(-c2ccccc2)n[nH]1	-	36	-	-	.	-
SMILES	HMGR II inh	Arbovirus anti	Measles CPE	Rad51 HR inh	Yeast lifespan up	Yeast growth inh
CCOC(=O)c1cnn(CCOC(=O)c2ccccc2)c1NC(=O)c1ccccc1	-	-	-	-	-	-
O=C(NNCC(O)COc1ccccc1)c1ccccc1 (configuration not stated)	-	-	49.0	.	-	-
CCOC(=O)c1ccc(Nc2nc(=O)c3cccnc3s2)cc1	-	-	70.7	.	-	-
O=C1CC(N2CCC(Cc3ccccc3)CC2)C(=O)N1CCc1ccccc1 (configuration not stated)	-	30	-	-	-	-
C/C(CC(=O)NC1CCCCC1)=N\NC(=O)COc1ccc(C)cc1Br	28	-	.	.	.	.
O=C(CSCc1ccc(F)cc1)Nc1nc2c(s1)CCCC2	-	-	-	66.0	-	-

Source: PubChem BioAssay
